Shown are actives, neighbours in structure and some others; about 5.5% of the full set was active somewhere.
BB579 growth dn = chemicals that inhibit yeast BB579 growth in restrictive medium (lifespan-shortening candidates); S. cerevisiae BB579 growth, OD615, 48 h; inhibition, % at 10 µM; AID 804; actives 0.51% (n = 140,000);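 active = inhibition above a set limit, 3 SD over the mean compound inhibition, cut at about 44% in these data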
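test system = yeast BB579 (DeaD) | buffer or medium = restrictive CSMM-D medium | doses = single compound dose of 10 µM, 0.25% DMSO final | times = 4 h preincubation and 48 h exposure at 30 °C | technique = culture absorbance at 615 nm | benchmarks = amphotericin B 10 µg/mL, positive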
KCC2 mod = modulates chloride dependent transport by human KCC2; AID 1456; KCC2 cells, thallium flux FluoZin-2 fluorescence; Q9H2X9; B-score of Tl+ flux slope (higher = more flux/activation; lower = inhibition) at 10 µM; actives 2.2% (n = 190,000);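 active = thallium flux slope and its plate-corrected score both differing from the plate sample mean at a set confidence after two filtering rounds, in either direction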;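 also: slope of fluorescence scaled to starting intensity during 10 to 20 s after thallium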
Target sequence (Q9H2X9 whole entry, looked up): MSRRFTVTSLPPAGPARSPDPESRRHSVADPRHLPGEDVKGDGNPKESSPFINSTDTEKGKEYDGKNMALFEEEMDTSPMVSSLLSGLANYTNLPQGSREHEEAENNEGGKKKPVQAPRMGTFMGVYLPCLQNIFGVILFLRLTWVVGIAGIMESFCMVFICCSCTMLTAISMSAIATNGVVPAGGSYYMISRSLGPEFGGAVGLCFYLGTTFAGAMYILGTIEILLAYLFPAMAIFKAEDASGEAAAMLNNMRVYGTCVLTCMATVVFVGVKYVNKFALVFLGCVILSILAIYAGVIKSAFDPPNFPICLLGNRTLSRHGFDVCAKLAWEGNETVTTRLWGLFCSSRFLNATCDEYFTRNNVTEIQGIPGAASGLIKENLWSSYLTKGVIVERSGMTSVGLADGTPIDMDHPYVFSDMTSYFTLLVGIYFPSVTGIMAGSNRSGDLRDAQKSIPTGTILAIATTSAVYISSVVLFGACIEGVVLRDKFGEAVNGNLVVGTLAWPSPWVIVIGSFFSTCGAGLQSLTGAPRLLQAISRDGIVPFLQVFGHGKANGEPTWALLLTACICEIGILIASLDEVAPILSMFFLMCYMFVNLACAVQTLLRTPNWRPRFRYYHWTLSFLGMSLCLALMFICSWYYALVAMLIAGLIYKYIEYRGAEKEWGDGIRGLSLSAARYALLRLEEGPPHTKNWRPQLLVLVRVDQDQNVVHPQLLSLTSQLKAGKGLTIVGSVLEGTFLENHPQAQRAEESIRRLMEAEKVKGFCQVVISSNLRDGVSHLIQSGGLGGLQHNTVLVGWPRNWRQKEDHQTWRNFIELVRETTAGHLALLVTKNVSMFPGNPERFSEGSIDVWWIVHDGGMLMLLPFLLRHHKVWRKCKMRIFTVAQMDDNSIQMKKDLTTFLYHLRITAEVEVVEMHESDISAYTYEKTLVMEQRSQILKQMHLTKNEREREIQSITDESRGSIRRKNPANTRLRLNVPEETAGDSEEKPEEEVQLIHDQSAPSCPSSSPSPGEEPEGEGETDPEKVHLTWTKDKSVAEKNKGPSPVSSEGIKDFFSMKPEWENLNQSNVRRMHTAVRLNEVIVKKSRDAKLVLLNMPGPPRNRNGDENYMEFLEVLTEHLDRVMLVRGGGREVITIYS
Yeast lifespan up = yeast lifespan extension; S. cerevisiae growth with nicotinamide, OD615; deaD strain in restrictive glucose medium; inhibition of the nicotinamide effect, % at 10 µM; actives 0.68% (n = 130,000);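 active = inhibition above a set limit, placed 3 SD over the median of all compounds, cut at about 26% in these data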;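 also: 0% = nicotinamide-treated wells and 100% = cells grown without nicotinamide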
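Assay system: engineered S. cerevisiae DeaD replicative-lifespan strain, galactose-grown log-phase cells; medium: restrictive CSMM-D dextrose medium; also added: nicotinamide, 1.5 mM, co-present with compound; schedule: 48 h compound exposure at 30 °C, humidified; detection: absorbance at 615 nm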
RAM inhibit = blocks the yeast RAM network. inhibition, % at 50 µM. S. cerevisiae dse1pr::URA3 reporter, 5-FOA growth OD615, 2 d; analog-sensitive cbk1-as2 kinase mutant strain. AID 868. actives 1.8% (n = 190,000);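 active = inhibition above a set limit, 3 SD over mean compound inhibition, cut at about 8.4% in these data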;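 also: 0% = DMSO-only wells with no growth and 100% = 10 µM 1-NA-PP1 full growth; inhibition rescues growth on 5-FOA so higher OD means more RAM inhibition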
WT yeast gro inh = growth inhibition of WT yeast, mitochondrial fusion screen; mitochondrial fusion phenotypic screen, WT strain; inhibition, % at 10 µM; actives 2.1% (n = 190,000); AID 1362; in the data active = inhibition above about 58%; tested in S. cerevisiae
KCC2 secondary = confirmation of human KCC2 transport modulators | shares compounds with KCC2 mod | HEK293-KCC2, thallium flux, FluoZin2 fluorescence; stronger effect = higher value | normalised thallium flux (F/F0 slope) at 10 µM | actives 15% (n = 3,700) | AID 1713;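 active = thallium flux slope above the same plate's solvent-only control mean plus 3 SD; inconclusive = the two replicate wells disagree; inactive = no significant difference from solvent-only control wells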
KCC2 bumet counter = bumetanide-insensitive thallium flux in KCC2 cells with ouabain, counter-screen | AID 1714 | actives 49% (n = 3,700) | normalized thallium flux at 10 µM | HEK293-KCC2 + bumetanide/ouabain, thallium flux FluoZin2; stronger effect = higher value | shares compounds with KCC2 mod;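 active = thallium entry rate above the same plate's blocked-transporter control wells by more than 3 SD; inconclusive = the two repeat wells disagree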;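 also: raw slope of fluorescence over initial fluorescence between 10 and 20 s after thallium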
KCC2 sec2 = KCC2 (human) modulation, second secondary assay; HEK293-KCC2, thallium flux FluoZin2 fluorescence; actives lie on both sides; F/F0 rise rate, 10–20 s post-thallium; actives 23% (n = 3,700); AID 1715; shares compounds with KCC2 mod; normalized thallium flux at 10 µM;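 active = thallium flux slope more than 3 SD above or below the plate's solvent-only control mean, mostly below; inconclusive = the two repeat wells disagreed; inactive = no significant shift from solvent-only controls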;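 also: raw slope with 0.1% DMSO as baseline and bumetanide as block control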
HEK293 Tl flux = counter-screen for KCC2 modulators: effect in parental HEK293 cells; shares compounds with KCC2 mod; thallium flux FluoZin2, ouabain; baseline-ratio fluorescence slope, 10–20 s after thallium; thallium flux rate (normalised fluorescence) at 10 µM; actives 46% (n = 3,700); AID 1716;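 active = thallium flux rate significantly above the same plate's solvent-only control wells, beyond their mean plus 3 SD; inconclusive = the two replicate wells gave conflicting results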
KCC2 retest ouab = modulates human KCC2 on retest with ouabain; shares compounds with KCC2 mod; HEK293-KCC2, thallium flux FluoZin2 fluorescence; bidirectional: low = inhibitor, high = activator; raw Tl+ flux slope (below DMSO = inhibition, above = activation) at 10 µM; actives 48% (n = 3,700); AID 1717;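 active = thallium flux slope beyond 3 SD from same-plate DMSO control mean in most replicates, usually higher, sometimes lower; inconclusive = repeat tests gave conflicting results; inactive = no significant difference from controls in most replicates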;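 also: slope of initial-normalized fluorescence between seconds 10 and 20 after thallium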
HEK counter2 = parental HEK flux effect, counter-screen 2. shares compounds with KCC2 mod. HEK293 parental, thallium flux FluoZin-2 fluorescence slope. thallium flux slope at 10 µM. actives 33% (n = 3,700). AID 1718;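 active = thallium flux slope above the same plate's solvent-control mean plus 3 SD in both duplicate wells; inconclusive = duplicate wells that disagreed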;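 also: run without ouabain in cells lacking the KCC2 cotransporter; slope of fluorescence scaled to its starting value between 10 and 20 s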
Active calls of the source: *; ? = inconclusive; · = no result given.

SMILES	BB579 growth dn	KCC2 mod	Yeast lifespan up	RAM inhibit	WT yeast gro inh	KCC2 secondary	KCC2 bumet counter	KCC2 sec2	HEK293 Tl flux	KCC2 retest ouab	HEK counter2
COc1ccc(N(CC(=O)N2CCC(Cc3ccccc3)CC2)S(C)(=O)=O)cc1	·	-5*	·	2	30	0.006	0.0038	?	0.0061*	0.015*	0.01
COc1ccc(C(=O)O/N=C(\N)Cc2ccc(Cl)cc2)cc1OC	-30	-0.032	-8	-1	7	·	·	·	·	·	·
COc1cc2ccccc2cc1C(=O)NC(=S)Nc1cc(C(=O)O)ccc1C	·	-7*	·	6	17	0.008	0.0085*	0.033	0.0064	0.017*	0.01
Cc1cccc(Nc2nc(N)nc(CCl)n2)c1C	·	-1.9	·	·	·	·	·	·	·	·	·
Cc1ccc(-n2nc(C)c(C(=O)O)n2)c(C)c1	-2	-1.4	-1	1	20	·	·	·	·	·	·
Cc1sc2ncnc(SCC(=O)c3ccc(Cl)s3)c2c1C	-36	1.4	-28	1	-8	·	·	·	·	·	·
S=c1[nH]nc(-c2ccc(Cl)cc2)n1/N=C/c1cccs1	·	23*	·	·	·	0.0081	0.025*	0.042*	0.03*	0.042*	0.024*
CC(=O)Oc1ccc2c(C)cc(=O)oc2c1	0	-1.2	-9	1	-9	·	·	·	·	·	·
CSc1ccccc1NC(=S)Nc1ccccc1C(F)(F)F	-18	4.7*	-7	2	-3	0.0075	0.011*	0.033	0.013*	?	0.012
S=c1[nH]nc(-c2cccs2)n1C1CCCCC1	·	11*	·	·	·	0.011	0.016*	0.036	0.013*	0.026*	?
Cc1ccc(C(C)C)c(OCc2n[nH]c(=S)o2)c1	·	28*	·	-2	13	0.014	0.043*	?	0.034*	0.035*	0.034*
COc1ccccc1/C=C(\NC(=O)c1ccc(OC)c(OC)c1)C(=O)Nc1cc([N+](=O)[O-])ccc1C	-39	5.2*	6	5	8	0.015	0.0045	0.028	0.0068	0.017	0.0095
Cc1ccccc1C(=O)Oc1ccc(-c2csnn2)cc1	·	0.54	·	·	·	·	·	·	·	·	·
CC(=O)Oc1cc2c3c(c1)/C(=C1/SC(=S)NC1=O)C(=O)N3C(C)(C)C=C2C	·	12*	·	·	·	0.011	0.062*	0.033	0.017*	0.024	0.011
CN1CCC(N(C)C(=S)NC(=O)c2cc(-c3cccc(Br)c3)nc3ccccc23)CC1	·	16*	·	-1	38	0.0048	0.015*	0.035	0.012*	?	0.014*
COc1cccc(-c2cc(C(=O)N3CCc4ccccc4C3)no2)c1	-7	3.4*	-6	2	36	0.0086	0.0058	0.029	0.007	0.02	0.0094
O=C(N/N=C/c1ccc(Br)o1)c1cc([N+](=O)[O-])cc([N+](=O)[O-])c1	·	12*	·	5	-2	?	0.024*	0.028	0.0098*	0.026*	?
O=C(NCCCN1CCOCC1)c1sc2ccccc2c1Cl	·	0.041	·	1	3	·	·	·	·	·	·
Cc1ccnc(NC(=S)NC(=O)c2cncc(Br)c2)c1	-11	8.5*	-5	6	5	0.0068	0.019*	0.032	0.015*	?	0.014*
c1ccc(Nc2nc(N3CCCCC3)nc(N3CCCCC3)n2)cc1	-41	-1.1	-4	-1	52	·	·	·	·	·	·
O=C1c2ccccc2-c2cccc(NS(=O)(=O)c3ccc(C(F)(F)F)cc3)c21	-43	·	-8	3	22	?	0.076*	?	0.023*	0.039*	0.016*
O=C(Nc1cccnc1)c1ccc(COc2ccccc2Br)o1	-91	-5*	-14	-1	37	0.0061	0.0047	0.022*	0.0072	?	0.011
Cc1nnc(SCC(=O)c2cc(C)n(-c3ccc4c(c3)OCO4)c2C)s1	-32	-3.3*	-2	0	-15	?	0.0031*	0.032	?	0.022	0.0094
S=c1cnc2ccccc2[nH]1	·	4.1	·	-1	6	·	·	·	·	·	·
COc1ccc(Oc2c(-c3ccc(O)cc3O)n[nH]c2C)cc1	-26	-0.66	-5	-1	-10	·	·	·	·	·	·
SMILES	BB579 growth dn	KCC2 mod	Yeast lifespan up	RAM inhibit	WT yeast gro inh	KCC2 secondary	KCC2 bumet counter	KCC2 sec2	HEK293 Tl flux	KCC2 retest ouab	HEK counter2
CCOC(=O)CNC(=S)n1ncnc1N	·	0.12	·	1	19	·	·	·	·	·	·
CN1CCN(CC(=O)Nc2nc(-c3ccccc3)cs2)CC1	-2	·	-7	1	12	0.0082	0.0087*	0.032	0.0088	0.021	0.011
O=C(Nc1ccccc1)C1C2CCC3C(CCC21)C3(Cl)Cl (stereo not drawn)	-23	0.34	-3	5	19	·	·	·	·	·	·
CCCC(=O)Nc1nc(-c2ccc3c(c2)CCN3S(C)(=O)=O)cs1	-34	6.2*	-10	4	5	0.011	0.0071	0.029	?	0.021	0.01
Cc1ccc(S(=O)(=O)CCC(=O)OC(C)C(=O)c2c(C)[nH]c3ccccc23)cc1 (stereo not drawn)	-14	-0.033	13	2	-17	·	·	·	·	·	·
Cc1ccc(-c2cnc(N)n2C)cc1C	-9	·	-11	1	-8	·	·	·	·	·	·
CCOC(=O)NC(=S)Nc1ccc(C(C)(C)C)cc1Br	·	49*	·	·	·	0.0075	0.046*	0.042*	0.046*	0.052*	0.022*
CN=C1SC(CC(=O)Nc2ccc(F)cc2F)C(=O)N1/N=C/c1ccc(OC(F)F)c(OC)c1 (stereo not drawn)	·	0.7	·	0	-8	·	·	·	·	·	·
COC(=O)c1cc(S(=O)(=O)NCc2ccc(S(N)(=O)=O)cc2)oc1C	·	2.4	·	·	·	·	·	·	·	·	·
O=C(Cc1ccccc1)Nc1c2c(nn1-c1cccc(Cl)c1)CS(=O)(=O)C2	-12	·	-4	2	15	·	·	·	·	·	·
OCCNCCSc1nc(C2CCCCC2)n(-c2ccccc2Cl)n1	·	0.49	·	·	·	·	·	·	·	·	·
CSS(=O)(=O)c1cccc2cccnc12	·	2.8	·	·	·	·	·	·	·	·	·
